Data taken from ChEMBL document CHEMBL1132566, “A new class of pseudopeptide antagonists of the kinin B1 receptor containing alkyl spacers” (J Med Chem, 1999).
Activity calls are given as the source filed them. The calls are words filed in the database; no cut-off is given here. Where a SMILES comes first, the peptide text is derived from it. [ ]: non-standard residue; d: D form. Oic = O=C(O)[C@@H]1C[C@@H]2CCCC[C@@H]2N1; d2Nal = N[C@H](Cc1ccc2ccccc2c1)C(=O)O; Hyp = O=C(O)[C@@H]1C[C@@H](O)CN1; dTic = O=C(O)[C@H]1Cc2ccccc2CN1; 2Thi = N[C@@H](Cc1cccs1)C(=O)O

Legend:
Type in all cases: functional, tissue-based
B2 bradykinin receptor = target: T1, B2 bradykinin receptor (Cavia porcellus, UniProt O70526); assay: (§1) Antagonistic activity against Bradykinin receptor B2 of guinea pig ileum longitudinal smooth muscle.; conditions: for Kb: read-out: pA2 (converted)
T1 sequence (O70526 whole entry): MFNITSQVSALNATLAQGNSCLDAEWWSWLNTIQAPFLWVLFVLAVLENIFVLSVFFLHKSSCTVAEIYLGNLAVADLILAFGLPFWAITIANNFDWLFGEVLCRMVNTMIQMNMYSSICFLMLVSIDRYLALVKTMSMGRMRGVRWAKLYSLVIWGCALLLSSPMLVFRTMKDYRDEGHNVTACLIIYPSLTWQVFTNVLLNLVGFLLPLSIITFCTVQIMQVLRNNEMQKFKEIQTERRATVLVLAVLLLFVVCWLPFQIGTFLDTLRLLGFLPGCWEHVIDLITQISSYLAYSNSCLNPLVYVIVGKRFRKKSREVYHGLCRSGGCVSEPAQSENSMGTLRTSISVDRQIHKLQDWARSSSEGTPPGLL
Outline: (§2)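 Guinea pig ileum longitudinal muscle-myenteric plexus strips in oxygenated (95% O2/5% CO2) Krebs with indomethacin, guanethidine (3 μM each), chlorpheniramine, atropine (1 μM each). Cumulative BK curves with thiorphan, bestatin, captopril (1 μM each); antagonist given 15 min before repeat curve at 1–10 μM. Contraction read-out; pA2 (dose ratio 2), mean ± SE of 4–15 experiments.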

B1 bradykinin receptor = target: T2, B1 bradykinin receptor (Rattus norvegicus, UniProt P97583); assay: Antagonistic activity against Bradykinin receptor B1 of rat ileum longitudinal smooth muscle.; conditions: for Kb: read-out: pA2 (converted)
T2 sequence (P97583 whole entry): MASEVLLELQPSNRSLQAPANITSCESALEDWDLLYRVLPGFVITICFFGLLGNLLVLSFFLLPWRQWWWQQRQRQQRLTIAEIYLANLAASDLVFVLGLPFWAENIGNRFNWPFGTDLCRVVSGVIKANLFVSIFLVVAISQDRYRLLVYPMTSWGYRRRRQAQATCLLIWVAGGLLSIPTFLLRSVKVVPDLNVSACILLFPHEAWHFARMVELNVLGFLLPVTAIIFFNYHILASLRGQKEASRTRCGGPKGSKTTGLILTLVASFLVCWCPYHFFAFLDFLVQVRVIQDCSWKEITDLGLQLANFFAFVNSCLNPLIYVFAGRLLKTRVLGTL
Outline: as §2, with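 “Rat” for “Guinea pig”, “desArg9-BK” for “BK”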

[1] = target: T3, B2 bradykinin receptor (Cavia porcellus) (UniProt O70526); assay: as §1; outline: as §2
T3 sequence (whole entry): T1 sequence (O70526 whole entry)

| Kb (B2 bradykinin receptor) [µM] | Kb (B1 bradykinin receptor) [µM] | pA2 (B2 bradykinin receptor) | pA2 (B1 bradykinin receptor) | pA2 [1] | Structure (SMILES) |
| --- | --- | --- | --- | --- | --- |
| 3.98 | 0.1 | – | – | – | NC(N)=NCCC[C@@H](N)C(=O)N[C@@H](CCCN=C(N)N)C(=O)NCCCCCCCCCCCC(=O)N[C@@H](CO)C(=O)N1Cc2ccccc2C[C@@H]1C(=O)N1[C@H](C(=O)O)C[C@@H]2CCCC[C@@H]21 |
| > 10 | 3.16 | – | – | – | NC(N)=NCCC[C@@H](N)C(=O)N[C@@H](CCCN=C(N)N)C(=O)NC1(C(=O)N[C@@H](CO)C(=O)N2Cc3ccccc3C[C@@H]2C(=O)N2[C@H](C(=O)O)C[C@@H]3CCCC[C@@H]32)CCCCCCC1 |
| – | – | 5.5 | 6.3 | – | NCCCC[C@H](NC(=O)[C@@H](N)CCCCN)C(=O)N[C@@H](CCCN=C(N)N)C(=O)NCCCCCCCCCCC(=O)N[C@@H](CO)C(=O)N[C@@H](C(=O)N1[C@@H](C(=O)O)C[C@@H]2CCCC[C@@H]21)C1Cc2ccccc2C1 |
| – | 6.31 | – | – | inactive | NC(N)=NCCC[C@@H](N)C(=O)N[C@@H](CCCN=C(N)N)C(=O)NCC(=O)NC1(C(=O)NCC(=O)N[C@@H](CO)C(=O)N2Cc3ccccc3C[C@@H]2C(=O)N2[C@H](C(=O)O)C[C@@H]3CCCC[C@@H]32)CCCCCC1 |
| – | 10 | – | – | inactive | NC(N)=NCCC[C@@H](N)C(=O)N[C@@H](CCCN=C(N)N)C(=O)NC1(C(=O)N[C@@H](CO)C(=O)N2Cc3ccccc3C[C@@H]2C(=O)N2[C@H](C(=O)O)C[C@@H]3CCCC[C@@H]32)CCCCC1 |
| 1.26 | 0.1 | – | – | – | CC[C@H](C)[C@H](NC(=O)[C@@H](Cc1ccc2ccccc2c1)NC(=O)[C@H](CO)NC(=O)CCCCCCCCCCNC(=O)[C@H](CCCN=C(N)N)NC(=O)[C@H](CCCCN)NC(C)=O)C(=O)O |
| 1 | 0.0631 | – | – | – | CC[C@H](C)[C@H](NC(=O)[C@@H](Cc1ccc2ccccc2c1)NC(=O)[C@H](CO)NC(=O)[C@H](Cc1ccccc1)NC(=O)CNC(=O)[C@@H]1CCCN1C(=O)[C@@H]1CCCN1C(=O)[C@H](CCCN=C(N)N)NC(=O)[C@H](CCCCN)NC(C)=O)C(=O)O (Ac-KRPPGFS[d2Nal]I-OH) |
| – | 3.98 | – | – | inactive | NC(N)=NCCC[C@@H](N)C(=O)N[C@@H](CCCN=C(N)N)C(=O)NCCCCCCCC(=O)N[C@@H](CO)C(=O)N1Cc2ccccc2C[C@@H]1C(=O)N1[C@H](C(=O)O)C[C@@H]2CCCC[C@@H]21 |
| – | 0.0794 | – | – | inactive | NC(N)=NCCC[C@@H](N)C(=O)N[C@@H](CCCN=C(N)N)C(=O)NCCCCCCCCCCC(=O)N[C@@H](CO)C(=O)N1Cc2ccccc2C[C@@H]1C(=O)N1[C@H](C(=O)O)C[C@@H]2CCCC[C@@H]21 |
| 3.16 | 0.00794 | – | – | – | NCCCC[C@H](NC(=O)[C@@H](N)CCCCN)C(=O)N[C@@H](CCCN=C(N)N)C(=O)N1CCC[C@H]1C(=O)N1C[C@H](O)C[C@H]1C(=O)NCC(=O)N[C@H](C(=O)N[C@@H](CO)C(=O)N[C@@H](C(=O)N1[C@H](C(=O)O)C[C@@H]2CCCC[C@@H]21)C1Cc2ccccc2C1)C1Cc2ccccc2C1 |
| – | 2 | – | – | inactive | NC(N)=NCCC[C@@H](N)C(=O)N[C@@H](CCCN=C(N)N)C(=O)NCCCCCC(=O)N[C@@H](CO)C(=O)N1Cc2ccccc2C[C@@H]1C(=O)N1[C@H](C(=O)O)C[C@@H]2CCCC[C@@H]21 |
| 0.00631 | 0.02 | – | – | – | NC(N)=NCCC[C@@H](N)C(=O)N[C@@H](CCCN=C(N)N)C(=O)N1CCC[C@H]1C(=O)N1C[C@H](O)C[C@H]1C(=O)NCC(=O)N[C@H](C(=O)N[C@@H](CO)C(=O)N[C@@H](C(=O)N1[C@H](C(=O)N[C@@H](CCCN=C(N)N)C(=O)O)C[C@@H]2CCCC[C@@H]21)C1Cc2ccccc2C1)C1Cc2ccccc2C1 |
| – | 6.31 | – | – | inactive | NC(N)=NCCC[C@@H](N)C(=O)N[C@@H](CCCN=C(N)N)C(=O)NC1(C(=O)N[C@@H](CO)C(=O)N2Cc3ccccc3C[C@@H]2C(=O)N2[C@H](C(=O)O)C[C@@H]3CCCC[C@@H]32)CCCCCCCC1 |
| – | 0.251 | – | – | inactive | CC(=O)N[C@@H](CCCCN)C(=O)N[C@@H](CCCN=C(N)N)C(=O)NCCCCCCCCCCC(=O)N[C@@H](CO)C(=O)N1Cc2ccccc2C[C@@H]1C(=O)N1[C@H](C(=O)O)C[C@@H]2CCCC[C@@H]21 |
| 0.794 | 10 | – | – | – | NC(N)=NCCC[C@@H](N)C(=O)N[C@@H](CCCN=C(N)N)C(=O)NCCCCCCCCCCC(=O)N[C@@H](CO)C(=O)N[C@@H](C(=O)N1[C@H](C(=O)N[C@@H](CCCN=C(N)N)C(=O)O)C[C@@H]2CCCC[C@@H]21)C1Cc2ccccc2C1 |
| – | 1.26 | – | – | inactive | NC(N)=NCCC[C@@H](N)C(=O)N[C@@H](CCCN=C(N)N)C(=O)NC1(C(=O)N[C@@H](CO)C(=O)N2Cc3ccccc3C[C@@H]2C(=O)N2[C@H](C(=O)O)C[C@@H]3CCCC[C@@H]32)CCCCCC1 |
| – | 1 | – | – | inactive | NCCCCC(N)C(=O)N[C@@H](CCCN=C(N)N)C(=O)NCCCCCCCCCCC(=O)N[C@@H](CO)C(=O)N1Cc2ccccc2C[C@@H]1C(=O)N1[C@H](C(=O)O)C[C@@H]2CCCC[C@@H]21 (stereo in doubt) |
| – | – | 6 | 6.3 | – | NC(N)=NCCC[C@@H](N)C(=O)N[C@@H](CCCN=C(N)N)C(=O)NCCCCCCCCCCC(=O)N[C@@H](CO)C(=O)N[C@@H](C(=O)N1[C@@H](C(=O)O)C[C@H]2CCCC[C@H]21)C1Cc2ccccc2C1 |
| – | 0.794 | – | – | inactive | NCCCC[C@H](NC(=O)[C@@H](N)CCCCN)C(=O)N[C@@H](CCCN=C(N)N)C(=O)NCCCCCCCCCCC(=O)N[C@@H](CO)C(=O)N1Cc2ccccc2C[C@@H]1C(=O)N1[C@H](C(=O)O)C[C@@H]2CCCC[C@@H]21 |
| – | 2.51 | – | – | inactive | NC(N)=NCCC[C@@H](N)C(=O)N[C@@H](CCCN=C(N)N)C(=O)NCCC(=O)NC1(C(=O)NCCC(=O)N[C@@H](CO)C(=O)N2Cc3ccccc3C[C@@H]2C(=O)N2[C@H](C(=O)O)C[C@@H]3CCCC[C@@H]32)CCCCCC1 |
| > 10 | 2 | – | – | – | NC(N)=NCCC[C@@H](N)C(=O)N[C@@H](CCCN=C(N)N)C(=O)NCCCC(=O)NC1(C(=O)NCCCC(=O)N[C@@H](CO)C(=O)N2Cc3ccccc3C[C@@H]2C(=O)N2[C@H](C(=O)O)C[C@@H]3CCCC[C@@H]32)CCCCCC1 |
| 2 | 0.158 | – | – | – | N=C(N)NCCC[C@@H](N)C(=O)N[C@@H](CCCNC(=N)N)C(=O)N1CCC[C@H]1C(=O)N1C[C@H](O)C[C@H]1C(=O)NCC(=O)N[C@@H](Cc1cccs1)C(=O)N[C@@H](CO)C(=O)N1Cc2ccccc2C[C@@H]1C(=O)N1[C@H](C(=O)O)C[C@@H]2CCCC[C@@H]21 (H-[dR]RP[Hyp]G[2Thi]S[dTic][Oic]-OH) |
